Assay results published in ChEMBL document CHEMBL2046388, “Synthesis and biological evaluation of novel anticancer bivalent colchicine-tubulizine hybrids” (Bioorg Med Chem, 2012).
The source made the active and inactive calls. The calls are words filed in the database; no cut-off is given here.

Legend:
[1] = Lipophilicity, log D of the compound; assay type: physicochemical; conditions: octanol/water
[2] = test system: HBL-100; assay: Antiproliferative activity against human HBL100 after 72 hrs by MTT assay; assay type: functional, cell-based; conditions: HBL-100, 72 h
[3] = organism: Ovis aries; assay: Inhibition of sheep tubulin assembly assessed as half inhibitory molar ratio of compound to tubulin by DAPI fluorometric assay; design: unit not given here
In short: (§1)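 Lamb brain tubulin (ammonium sulfate fractionation, ion-exchange chromatography; quantified at 275 nm) was polymerized at 37 °C, started by warming, with DAPI in 20 mM sodium phosphate, 1 mM EGTA, 10 mM MgCl2, 3.4 M glycerol, pH 6.5, with DMSO under 1%. DAPI fluorescence was followed over time, and % inhibition was plotted against the ligand:tubulin molar ratio. Run in triplicate.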

[4] = organism: Ovis aries; assay: Inhibition of sheep tubulin polymerization at 1 to 30 uM by DAPI fluorometric assay; in short: as §1

Structure (SMILES) | logD [1] | INH [3] | inhibition [4] | IC50 [2] [nM]
COc1ccc(CNc2nc(NCCOC(=O)CCCCCCCCCCCCCCCc3cn(CCCCCC(=O)N[C@H]4CCc5cc(OC)c(OC)c(OC)c5-c5ccc(OC)c(=O)cc54)nn3)nc(NCc3ccc(OC)cc3)n2)cc1 | 9.814 | 2.75 |  | 599
COc1ccc(CNc2nc(NCCO)nc(NCc3ccc(OC)cc3)n2)cc1 |  | 0.34 |  | 3140
COc1ccc(CNc2nc(NCCOC(=O)CCCc3cn(CCCCCCCCCC(=O)N[C@H]4CCc5cc(OC)c(OC)c(OC)c5-c5ccc(OC)c(=O)cc54)nn3)nc(NCc3ccc(OC)cc3)n2)cc1 | 8.738 | 3.4 |  | 1010
COc1ccc(CNc2nc(NCc3ccc(OC)cc3)nc(NCc3cn(CCCCCCCCCC(=O)N[C@H]4CCc5cc(OC)c(OC)c(OC)c5-c5ccc(OC)c(=O)cc54)nn3)n2)cc1 | 8.465 | 0.99 |  | 699

Further lines, with some results ahead:

logD [1] | INH [3] | inhibition [4] | Structure (SMILES) | IC50 [2] [nM]
4.815 | 0.48 |  | COc1ccc(CNc2nc(NCCOC(=O)CCc3cn(CCC(=O)N[C@H]4CCc5cc(OC)c(OC)c(OC)c5-c5ccc(OC)c(=O)cc54)nn3)nc(NCc3ccc(OC)cc3)n2)cc1 | 2590
7.612 | 0.71 | Active | COc1ccc(CNc2nc(NCCOC(=O)CCCCCCCCc3cn(CCC(=O)N[C@H]4CCc5cc(OC)c(OC)c(OC)c5-c5ccc(OC)c(=O)cc54)nn3)nc(NCc3ccc(OC)cc3)n2)cc1 | 687
6.367 | 0.48 |  | COc1ccc(CNc2nc(NCCOC(=O)CCCc3cn(CCCCCC(=O)N[C@H]4CCc5cc(OC)c(OC)c(OC)c5-c5ccc(OC)c(=O)cc54)nn3)nc(NCc3ccc(OC)cc3)n2)cc1 | 1860
2.568 | 3.44 |  | COc1ccc(CNc2nc(NCCOC(=O)COCCOCCOCCOCCOCCOCCOCCOCCOCCOCCOCC(=O)N[C@H]3CCc4cc(OC)c(OC)c(OC)c4-c4ccc(OC)c(=O)cc43)nc(NCc3ccc(OC)cc3)n2)cc1 | 2930
5.591 | 0.41 |  | COc1ccc(CNc2nc(NCCOC(=O)CCCCc3cn(CCC(=O)N[C@H]4CCc5cc(OC)c(OC)c(OC)c5-c5ccc(OC)c(=O)cc54)nn3)nc(NCc3ccc(OC)cc3)n2)cc1 | 1620
